Reference: ChEMBL document CHEMBL1147605, “Syntheses and biological evaluation of new fluoroquinolone antibacterials containing chiral oxiimino pyrrolidine” (Bioorg Med Chem Lett, 2004)
In brackets after ≈: the same amount, converted by molar mass.

What was measured:
Enterobacter cloacae = assay: In vitro antibacterial activity against the Enterobacter cloacae 1321 E; type: functional
Escherichia coli [1] = assay: In vitro antibacterial activity against the Escherichia coli 078; type: functional
Pseudomonas aeruginosa [2] = assay: In vitro antibacterial activity against the Pseudomonas aeruginosa 1592E; type: functional
Pseudomonas aeruginosa [3] = assay: In vitro antibacterial activity against the Pseudomonas aeruginosa 1771M; type: functional
Salmonella typhimurium = assay: In vitro antibacterial activity against the Salmonella Typhimurium; type: functional, Salmonella enterica subsp. enterica serovar Typhimurium; settings: Salmonella enterica
Staphylococcus aureus [4] = assay: In vitro antibacterial activity against the Staphylococcus aureus SG511; type: functional
Streptococcus pyogenes [5] = assay: In vitro antibacterial activity against the Streptococcus pyogenes 308A; type: functional
Streptococcus pyogenes [6] = assay: In vitro antibacterial activity against the Streptococcus pyogenes 77A; type: functional
Escherichia coli [7] = assay: In vitro antibacterial activity against the Escherichia coli DC 2; type: functional
Staphylococcus aureus [8] = assay: In vitro antibacterial activity against the Staphylococcus aureus 285; type: functional
Enterococcus sp. = assay: In vitro antibacterial activity against the Ofloxacin Resistant Enterococcus knothe 101; type: functional
In short: (§1)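 MICs by agar dilution following National Committee for Clinical Laboratory Standards recommendations; all strains obtained from Hoechst.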

Klebsiella = assay: In vitro antibacterial activity against the Ofloxacin Resistant Klebsiella species 30-92; type: functional; in short: as §1
Pseudomonas aeruginosa [9] = assay: In vitro antibacterial activity against the Ofloxacin Resistant Pseudomonas aeruginosa 279II; type: functional; in short: as §1
[10] = test system: Staphylococcus epidermidis; assay: In vitro antibacterial activity against the Ofloxacin Resistant Staphylococcus epidermidis 291; type: functional; in short: as §1
[11] = test system: Staphylococcus epidermidis; assay: In vitro antibacterial activity against the Ofloxacin Resistant Staphylococcus epidermidis 319; type: functional; in short: as §1
Staphylococcus aureus [12] = assay: In vitro antibacterial activity against the Ofloxacin Resistant Staphylococcus aureus 179; type: functional; in short: as §1
Staphylococcus aureus [13] = assay: In vitro antibacterial activity against the Ofloxacin Resistant Staphylococcus aureus 293; type: functional; in short: as §1
Staphylococcus aureus [14] = assay: In vitro antibacterial activity against the Ofloxacin Resistant Staphylococcus aureus 303; type: functional; in short: as §1
Staphylococcus aureus [15] = assay: In vitro antibacterial activity against the Methicillin-Resistant Staphylococcus aureus (MRSA) 705 E; type: functional; in short: as §1
[16] = Plasma concentration for the compound was determined in rats at 50 mg/kg dose; type: ADME, organism-based; design: dose 50 mg/kg; settings: rat
In short: (§2)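 Pharmacokinetics were measured in SD rats given 50mg/kg, reporting Cmax, Tmax, T1/2 and AUC.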

[17] = Time for maximum plasma concentration reached by compound was determined in rats at 50 mg/kg dose; type: ADME, organism-based; design: dose 50 mg/kg; settings: rat; in short: as §2
HepG2 = assay: Cytotoxicity was determined for the compound in HepG2 cell line; type: functional, cell-based; settings: Homo sapiens
Staphylococcus aureus [18] = assay: In vitro antibacterial activity against the Methicillin-Resistant Staphylococcus aureus (MRSA) 690 E; type: functional; in short: as §1
Staphylococcus aureus [19] = assay: In vitro antibacterial activity against the Methicillin-Resistant Staphylococcus aureus (MRSA) 692 E; type: functional; in short: as §1
Staphylococcus aureus [20] = assay: In vitro antibacterial activity against the Methicillin-Resistant Staphylococcus aureus (MRSA) 697 E; type: functional; in short: as §1
Staphylococcus aureus [21] = assay: In vitro antibacterial activity against the Methicillin-Resistant Staphylococcus aureus (MRSA) 701 E; type: functional; in short: as §1
Staphylococcus aureus [22] = assay: In vitro antibacterial activity against the Methicillin-Resistant Staphylococcus aureus (MRSA) 707 E; type: functional; in short: as §1
V79-4 = assay: Cytotoxicity was determined for the compound in V79-4 cell line; type: functional, cell-based; settings: Cricetulus griseus
[23] = Half-life period for the compound was determined in rats at 50 mg/kg dose; type: ADME, organism-based; design: dose 50 mg/kg; settings: rat, in vivo
[24] = Maximum plasma concentration reached by compound was determined in rats at 50 mg/kg dose; type: ADME, organism-based; design: dose 50 mg/kg; settings: rat; in short: as §2

Compound: CO/N=C1\CN(c2c(F)cc3c(=O)c(C(=O)O)cn(C4CC4)c3c2Cl)CC1(C)CN.Cl (stereo unspecified)
- MIC (Enterobacter cloacae): 0.004 µg/mL
- MIC (Escherichia coli [1]): 0.007 µg/mL
- MIC (Pseudomonas aeruginosa [2]): 0.781 µg/mL
- MIC (Pseudomonas aeruginosa [3]): 0.195 µg/mL
- MIC (Salmonella typhimurium): 0.025 µg/mL
- MIC (Staphylococcus aureus [4]): 0.007 µg/mL
- MIC (Streptococcus pyogenes [5]): 0.195 µg/mL
- MIC (Streptococcus pyogenes [6]): 0.025 µg/mL
- MIC (Escherichia coli [7]): 0.025 µg/mL
- MIC (Staphylococcus aureus [8]): 0.007 µg/mL

Compound: CO/N=C1\CN(c2c(F)c(N)c3c(=O)c(C(=O)O)cn(C4CC4)c3c2F)CC1(C)CN.Cl (stereo unspecified)
- MIC (Enterococcus sp.): 0.025 µg/mL
- MIC (Enterobacter cloacae): < 0.002 µg/mL
- MIC (Escherichia coli [1]): < 0.002 µg/mL
- MIC (Klebsiella): 0.781 µg/mL
- MIC (Pseudomonas aeruginosa [9]): 6.25 µg/mL
- MIC (Pseudomonas aeruginosa [2]): 0.391 µg/mL
- MIC (Pseudomonas aeruginosa [3]): 0.195 µg/mL
- MIC (Salmonella typhimurium): < 0.002 µg/mL
- MIC [10]: 0.025 µg/mL
- MIC [11]: 0.049 µg/mL
- MIC (Staphylococcus aureus [12]): 0.025 µg/mL
- MIC (Staphylococcus aureus [13]): 0.025 µg/mL
- MIC (Staphylococcus aureus [14]): 0.025 µg/mL
- MIC (Staphylococcus aureus [15]): 0.004 µg/mL
- MIC (Staphylococcus aureus [4]): < 0.002 µg/mL
- MIC (Streptococcus pyogenes [5]): 0.013 µg/mL
- MIC (Streptococcus pyogenes [6]): < 0.002 µg/mL
- MIC (Escherichia coli [7]): 0.007 µg/mL

Compound: O=C(O)c1cn(C2CC2)c2cc(N3CCNCC3)c(F)cc2c1=O [CIPROFLOXACIN]
- AUC [16]: 12700 ng·h/mL
- Tmax [17]: 0.5 h
- MIC (Enterococcus sp.): 0.781 µg/mL (≈ 2.36 µM)
- IC50 (HepG2): 37.5 µg/mL (≈ 113 µM)
- MIC (Klebsiella): 1.56 µg/mL (≈ 4.72 µM)
- MIC (Pseudomonas aeruginosa [2]): 0.195 µg/mL (≈ 0.589 µM)
- MIC (Pseudomonas aeruginosa [3]): 0.098 µg/mL (≈ 0.296 µM)
- MIC [10]: 50 µg/mL (≈ 151 µM)
- MIC [11]: 100 µg/mL (≈ 302 µM)
- MIC (Staphylococcus aureus [12]): 12.5 µg/mL (≈ 37.7 µM)
- MIC (Staphylococcus aureus [13]): 12.5 µg/mL (≈ 37.7 µM)
- MIC (Staphylococcus aureus [14]): 12.5 µg/mL (≈ 37.7 µM)
- MIC (Staphylococcus aureus [18]): 0.391 µg/mL (≈ 1.18 µM)
- MIC (Staphylococcus aureus [19]): 0.391 µg/mL (≈ 1.18 µM)
- MIC (Staphylococcus aureus [20]): 0.391 µg/mL (≈ 1.18 µM)
- MIC (Staphylococcus aureus [21]): 0.391 µg/mL (≈ 1.18 µM)
- MIC (Staphylococcus aureus [15]): 0.391 µg/mL (≈ 1.18 µM)
- MIC (Staphylococcus aureus [22]): 0.195 µg/mL (≈ 0.589 µM)
- MIC (Staphylococcus aureus [4]): 0.195 µg/mL (≈ 0.589 µM)
- MIC (Streptococcus pyogenes [5]): 3.12 µg/mL (≈ 9.43 µM)
- MIC (Streptococcus pyogenes [6]): 0.391 µg/mL (≈ 1.18 µM)
- IC50 (V79-4): 58.5 µg/mL (≈ 177 µM)
- MIC (Escherichia coli [7]): 0.098 µg/mL (≈ 0.296 µM)
- MIC (Staphylococcus aureus [8]): 0.781 µg/mL (≈ 2.36 µM)

Compound: CO/N=C1\CN(c2nc3c(cc2F)c(=O)c(C(=O)O)cn3C2CC2)C[C@@]1(C)CN.Cl
- MIC (Enterococcus sp.): 0.391 µg/mL
- MIC (Enterobacter cloacae): 0.007 µg/mL
- MIC (Escherichia coli [1]): 0.025 µg/mL
- MIC (Klebsiella): 3.12 µg/mL
- MIC (Pseudomonas aeruginosa [9]): 6.25 µg/mL
- MIC (Pseudomonas aeruginosa [2]): 0.781 µg/mL
- MIC (Pseudomonas aeruginosa [3]): 0.391 µg/mL
- MIC (Salmonella typhimurium): 0.013 µg/mL
- MIC [10]: 3.12 µg/mL
- MIC [11]: 6.25 µg/mL
- MIC (Staphylococcus aureus [12]): 1.56 µg/mL
- MIC (Staphylococcus aureus [13]): 1.56 µg/mL
- MIC (Staphylococcus aureus [14]): 0.781 µg/mL
- MIC (Staphylococcus aureus [18]): 0.025 µg/mL
- MIC (Staphylococcus aureus [19]): 0.025 µg/mL
- MIC (Staphylococcus aureus [20]): 0.025 µg/mL
- MIC (Staphylococcus aureus [21]): 0.049 µg/mL
- MIC (Staphylococcus aureus [15]): 0.049 µg/mL
- MIC (Staphylococcus aureus [22]): 0.013 µg/mL
- MIC (Staphylococcus aureus [4]): 0.049 µg/mL
- MIC (Streptococcus pyogenes [5]): 0.195 µg/mL
- MIC (Streptococcus pyogenes [6]): 0.098 µg/mL
- MIC (Escherichia coli [7]): 0.098 µg/mL
- MIC (Staphylococcus aureus [8]): 0.049 µg/mL

Compound: CC1(CN)CN(c2nc3c(cc2F)c(=O)c(C(=O)O)cn3C2CC2)C/C1=N/OCc1ccccc1.Cl (stereo unspecified)
- MIC (Enterobacter cloacae): 0.049 µg/mL
- MIC (Escherichia coli [1]): 0.049 µg/mL
- MIC (Pseudomonas aeruginosa [2]): 6.25 µg/mL
- MIC (Pseudomonas aeruginosa [3]): 1.56 µg/mL
- MIC (Salmonella typhimurium): 0.098 µg/mL
- MIC (Staphylococcus aureus [4]): < 0.002 µg/mL
- MIC (Streptococcus pyogenes [5]): 0.195 µg/mL
- MIC (Streptococcus pyogenes [6]): 0.025 µg/mL
- MIC (Escherichia coli [7]): 0.098 µg/mL
- MIC (Staphylococcus aureus [8]): < 0.002 µg/mL

Compound: CO/N=C1\CN(c2nc3c(cc2F)c(=O)c(C(=O)O)cn3C2CC2)C[C@]1(C)CN.Cl
- half-life [23]: 4.5 h
- AUC [16]: 90800 ng·h/mL
- Tmax [17]: 2 h
- Cmax [24]: 9060 ng/mL
- MIC (Enterococcus sp.): 0.098 µg/mL
- MIC (Enterobacter cloacae): 0.007 µg/mL
- MIC (Escherichia coli [1]): 0.025 µg/mL
- IC50 (HepG2): 37.3 µg/mL
- MIC (Klebsiella): 1.56 µg/mL
- MIC (Pseudomonas aeruginosa [9]): 6.25 µg/mL
- MIC (Pseudomonas aeruginosa [2]): 1.56 µg/mL
- MIC (Pseudomonas aeruginosa [3]): 0.781 µg/mL
- MIC (Salmonella typhimurium): 0.013 µg/mL
- MIC [10]: 0.195 µg/mL
- MIC [11]: 0.391 µg/mL
- MIC (Staphylococcus aureus [12]): 0.098 µg/mL
- MIC (Staphylococcus aureus [13]): 0.098 µg/mL
- MIC (Staphylococcus aureus [14]): 0.098 µg/mL
- MIC (Staphylococcus aureus [18]): < 0.002 µg/mL
- MIC (Staphylococcus aureus [19]): < 0.002 µg/mL
- MIC (Staphylococcus aureus [20]): < 0.002 µg/mL
- MIC (Staphylococcus aureus [21]): < 0.002 µg/mL
- MIC (Staphylococcus aureus [15]): 0.004 µg/mL
- MIC (Staphylococcus aureus [22]): < 0.002 µg/mL
- MIC (Staphylococcus aureus [4]): 0.004 µg/mL
- MIC (Streptococcus pyogenes [5]): 0.098 µg/mL
- MIC (Streptococcus pyogenes [6]): 0.013 µg/mL
- IC50 (V79-4): 5.49 µg/mL
- MIC (Escherichia coli [7]): 0.049 µg/mL
- MIC (Staphylococcus aureus [8]): 0.007 µg/mL
